Experimental data of several laboratories.
Protocols differ between the studies behind these lines.
Target: Serine/threonine-protein kinase 16 (STK16, Homo sapiens, UniProt O75716)

COc1cnc(Nc2cccc(S(N)(=O)=O)c2)nc1N1CCN(c2ccccc2)CC1
remaining binding (binding, competition with immobilised ligand; 1 µM): 57%

COc1cccc(CNC(=O)c2nc3scc(COCc4ccc(C(=O)O)cc4)c3c(=O)[nH]2)c1
remaining binding (cell-free assay, competition with immobilised ligand; 1 µM): 87.2%

CN(C)c1nccc(-c2cnn3ncccc23)n1
remaining binding (binding; 1 µM): 87%

O=C(NCCCN1CCOCC1)c1ccc(Nc2ncc(Cl)c(-c3ccc(Cl)s3)n2)cc1
remaining binding (binding, competition with immobilised ligand; 1 µM): 1.1%

N[C@@H]1CCN(c2nccc(-c3cnn4ncccc34)n2)C1
remaining binding (binding; 1 µM): 100%

Cc1cnc(Nc2ccc(C(=O)N3CCC(N4CCCC4)CC3)cc2)nc1-c1cc2ccccc2s1
remaining binding (binding, competition with immobilised ligand; 1 µM): 3.4%

C=CC(=O)N1CCC(C(=O)NCC(=O)N2CCN(c3nc(-c4cnc(N)nc4C(F)F)nc(N4CCOCC4)n3)CC2)CC1
remaining binding (binding, competition with immobilised ligand; 1 µM): 92%

CNC(=O)[C@@H]1CC[C@@H](n2c(-c3ccc4cnccc4c3)nc3ccc(C(=O)NCc4cccc(C(N)=O)c4)cc32)C1
remaining binding (binding, competition with immobilised ligand; 1 µM): 100%

O=C(NCC1CCOCC1)c1n[nH]cc1NC(=O)c1c(F)cccc1F
remaining binding (binding, competition with immobilised ligand; 1 µM): 91%

CC1CCCN1c1nccc(-c2cnn3ncccc23)n1 (stereo not drawn)
remaining binding (binding; 1 µM): 86%

CCCOc1ccc([C@H]2[C@H](C(=O)O)[C@@H](c3ccc4c(c3)OCO4)CN2CC(=O)Nc2c(CC)cccc2CC)cc1
remaining binding (cell-free assay, competition with immobilised ligand; 1 µM): 72%

Nc1ncc2c(n1)-c1c([nH]c3ccc(C#CC4CC4)cc13)CCCC2
remaining binding (binding, competition with immobilised ligand; 1 µM): 100%

C[C@@H](c1ccc(-n2cnc3c(N)ncnc32)cc1)N1CCc2nn(C)c(Cc3ccccc3)c2C1=O
remaining binding (binding, competition with immobilised ligand; 0.1 µM): 85%

COc1ccc2cc(OCC3(C(=O)O)CN(C(=O)c4ccc(F)cc4)C3)ccc2c1
remaining binding (cell-free assay, competition with immobilised ligand; 1 µM): 88%

O=C(c1ccc(Nc2ncc(Cl)c(-c3cc4ccccc4s3)n2)cc1)N1CCC(N2CCCC2)CC1
remaining binding (binding, competition with immobilised ligand; 1 µM): 5.6%

Cc1cc(C)c(-n2ccn3nc(-c4cccnc4)cc23)cc1NC(=O)c1cc(C#N)cc(S(F)(F)(F)(F)F)c1
remaining binding (cell-free assay, competition with immobilised ligand; 0.1 µM): 64.3%

Cc1cnn2ncc(-c3ccnc(N(C)C)n3)c2c1
remaining binding (binding; 1 µM): 91%

O=C(N1CCS(=O)(=O)CC1)N1C[C@H](c2ccc(OC(F)(F)F)cc2)C[C@H](c2nc(C3CC3)no2)C1
remaining binding (cell-free assay, competition with immobilised ligand; 1 µM): 100%

FC(F)(F)Oc1cccc(-c2cnc3ccc(-c4ccncc4)nn23)c1
remaining binding (binding, competition with immobilised ligand; 5 µM): 40%

F[C@@H]1CCN(c2nccc(-c3cnn4ncccc34)n2)C1
remaining binding (binding; 1 µM): 100%

CCCCN(CCCC)C(=O)CN1C[C@H](c2cc(OC)c3c(c2)OCO3)[C@@H](C(=O)O)[C@@H]1CC(C)(C)CCC
remaining binding (cell-free assay, competition with immobilised ligand; 1 µM): 100%
